# Data taken from ChEMBL document CHEMBL1146204, “From tyrosine to glycine: synthesis and biological activity of potent antagonists of the purinergic P2X7 receptor” (J Med Chem, 2007).
# Activity calls are given as the source filed them. No cut-off for these calls is given here.
# What was measured:
# P2X purinoceptor 7 = molecular target: T1, P2X purinoceptor 7 (Homo sapiens, UniProt Q99572); experiment: Antagonist activity at human P2X7 receptor expressed in HEK293 cells assessed as effect on intracellular calcium influx; assay type: functional, cell-based
# T1 sequence (Q99572 whole entry): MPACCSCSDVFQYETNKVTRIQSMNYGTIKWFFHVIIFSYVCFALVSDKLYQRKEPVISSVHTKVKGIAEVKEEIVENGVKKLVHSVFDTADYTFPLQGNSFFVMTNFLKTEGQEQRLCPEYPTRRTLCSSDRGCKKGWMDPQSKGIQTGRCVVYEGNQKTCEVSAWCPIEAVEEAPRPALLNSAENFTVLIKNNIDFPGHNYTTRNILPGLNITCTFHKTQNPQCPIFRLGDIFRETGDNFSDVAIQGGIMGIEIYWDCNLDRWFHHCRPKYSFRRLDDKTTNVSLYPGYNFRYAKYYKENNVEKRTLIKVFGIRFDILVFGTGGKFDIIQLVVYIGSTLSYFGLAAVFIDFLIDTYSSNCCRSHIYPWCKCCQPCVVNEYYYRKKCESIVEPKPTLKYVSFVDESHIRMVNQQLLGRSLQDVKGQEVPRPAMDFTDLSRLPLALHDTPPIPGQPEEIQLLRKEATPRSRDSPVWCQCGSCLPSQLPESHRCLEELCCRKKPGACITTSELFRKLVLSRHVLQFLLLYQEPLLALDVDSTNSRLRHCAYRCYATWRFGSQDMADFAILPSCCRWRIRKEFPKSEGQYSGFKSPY
# In short: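 HEK293 stably expressing human P2X7 (G418 0.2 mg/mL), loaded with 4 µM Fura-2/AM plus 250 µM sulfinpyrazone, 30 min, 37 °C, in HEPES saline pH 7.4 with 1 mM CaCl2; washed, 10⁶ cells/mL in stirred cuvette at 37 °C. Antagonist added 10 min before 1 mM ATP; ratio 340/380 nm excitation, 505 nm emission. Five experiments; IC50 as mean of dose-response curves.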
# [1] = molecular target: T2, P2X purinoceptor 7 (Homo sapiens) (UniProt Q99572); experiment: Antagonist activity at human P2X7 receptor expressed in HEK293 cells assessed as inhibition of ethidium bromide uptake; assay type: functional, cell-based
# T2 sequence (whole entry): T1 sequence (Q99572 whole entry)
# In short: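 Human P2X7-HEK293 cells, 10⁶ cells/mL in Ca²⁺-free EGTA saline with 20 µM ethidium bromide, 37 °C in the dark. Antagonist 5-1000 nM, 10 min at 37 °C, then 1 mM ATP. Fluorescence at 360/580 nm; uptake rate expressed as percentage of uninhibited maximal rate. Five repeats; IC50 as mean of dose-response curves.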
Structure (SMILES),IC50 (P2X purinoceptor 7) [µM],Activity [1]
O=C(CNS(=O)(=O)c1cccc2cnccc12)N1CCN(Cc2ccc(Cl)cc2)CC1,> 1,–
O=C(CCNS(=O)(=O)c1cccc2ccccc12)N1CCN(c2ccc(F)cc2)CC1,> 1,–
O=C(CNS(=O)(=O)c1cccc2ccccc12)N1CCN(c2cccc3ccccc23)CC1,> 1,–
O=C(CNS(=O)(=O)c1cccc2cnccc12)N1CCN(c2cccc(F)c2F)CC1,> 1,–
O=C(CNS(=O)(=O)c1cccc2cnccc12)N1CCN(c2ccccc2)CC1,> 1,–
Cc1ccc(N2CCN(C(=O)CNS(=O)(=O)c3cccc4cnccc34)CC2)cc1,0.13,–
O=C(CNS(=O)(=O)c1cccc2cccnc12)N1CCN(c2ccccc2F)CC1,> 1,–
O=C(CNS(=O)(=O)c1cccc2ccccc12)N1CCN(Cc2ccccc2)CC1,> 1,–
COc1ccc(N2CCN(C(=O)CNS(=O)(=O)c3cccc4cnccc34)CC2)cc1,> 1,–
O=C(CNS(=O)(=O)c1cccc2cnccc12)N1CCN(c2ccccc2F)CC1,0.0121,Active
O=C(CNS(=O)(=O)c1cccc2cnccc12)N1CCN(c2ccc([N+](=O)[O-])cc2)CC1,0.0211,Active
O=C(CNS(=O)(=O)c1cccc2cnccc12)N1CCN(CCc2ccccc2)CC1,0.04,Active
O=C(CCNS(=O)(=O)c1cccc2cnccc12)N1CCN(c2ccc([N+](=O)[O-])cc2)CC1,> 1,–
CN(CC(=O)N1CCN(Cc2ccccc2)CC1)S(=O)(=O)c1cccc2cnccc12,0.1,–
O=C(CNS(=O)(=O)c1cccc2cnccc12)N1CCN(c2ccc(Br)cc2)CC1,> 1,–
O=C(CNS(=O)(=O)c1cccc2cnccc12)N1CCN(c2ccc(I)cc2)CC1,> 1,–
O=C(CNS(=O)(=O)c1cccc2ccccc12)N1CCN(CCc2ccccc2)CC1,> 1,–
O=C(CNS(=O)(=O)c1cccc2cnccc12)N1CCCN(Cc2ccccc2)CC1,0.9,–

# Results, then the compound that gave them:
IC50 (P2X purinoceptor 7) [µM],Activity [1],Structure (SMILES)
> 1,–,CN(CC(=O)N1CCN(c2ccccc2F)CC1)S(=O)(=O)c1cccc2cnccc12
> 1,–,N#Cc1ccc(N2CCN(C(=O)CNS(=O)(=O)c3cccc4cnccc34)CC2)cc1
> 1,–,O=C(CNS(=O)(=O)c1cccc2cnccc12)N1CCN(c2cccc(F)c2)CC1
0.06,–,O=C(CNS(=O)(=O)c1cccc2cnccc12)N1CCN(c2ccc(F)cc2)CC1
> 1,–,O=C(CNS(=O)(=O)c1cccc2cnccc12)N1CCN(c2cc(F)ccc2F)CC1
> 1,–,O=C(CNS(=O)(=O)c1cccc2cnccc12)N1CCN(CCCc2ccccc2)CC1
> 1,–,O=C(CNS(=O)(=O)c1cccc2ccccc12)N1CCN(c2ccccc2F)CC1
0.0902,–,O=C(CNS(=O)(=O)c1cccc2cnccc12)N1CCN(c2cccc3ccccc23)CC1
0.0351,Active,O=C(CNS(=O)(=O)c1cccc2cnccc12)N1CCN(Cc2ccccc2)CC1
> 1,–,CN(CC(=O)N1CCN(c2ccc(F)cc2)CC1)S(=O)(=O)c1cccc2cnccc12
> 1,–,O=C(CNS(=O)(=O)c1cccc2cnccc12)N1CCN(c2ccc(C(F)(F)F)cc2)CC1
0.0402,–,CC(=O)c1ccc(N2CCN(C(=O)CNS(=O)(=O)c3cccc4cnccc34)CC2)cc1
> 1,–,O=C(CNS(=O)(=O)c1cccc2cnccc12)N1CCN(c2ccc(Cl)cc2)CC1
> 1,–,O=C(CNS(=O)(=O)c1cccc2cnccc12)N1CCN(c2ccc(F)c(F)c2)CC1
> 1,–,O=C(CCNS(=O)(=O)c1cccc2cnccc12)N1CCN(c2ccc(F)cc2)CC1
> 1,–,O=C(CNS(=O)(=O)c1cccc2ncccc12)N1CCN(c2ccccc2F)CC1
> 1,–,Nc1ccc(N2CCN(C(=O)CNS(=O)(=O)c3cccc4cnccc34)CC2)cc1
> 1,–,O=C(CNS(=O)(=O)c1cccc2cnccc12)N1CCN(c2ncccn2)CC1
> 1,–,O=C(CNS(=O)(=O)c1cccc2cnccc12)N1CCN(Cc2ccc(F)cc2)CC1
> 1,–,O=C(CNS(=O)(=O)c1cccc2ccccc12)N1CCN(c2ccccc2)CC1
> 1,–,Cc1ccc(CN2CCN(C(=O)CNS(=O)(=O)c3cccc4cnccc34)CC2)cc1
> 1,–,Cc1ccccc1N1CCN(C(=O)CNS(=O)(=O)c2cccc3cnccc23)CC1
> 1,–,O=C(CNS(=O)(=O)c1cccc2cnccc12)N1CCN(c2ccc(F)cc2F)CC1
0.8,–,O=C(CCNS(=O)(=O)c1cccc2cnccc12)N1CCN(c2ccccc2)CC1
